Measured values taken from ChEMBL document CHEMBL1145820, “Design, synthesis, and evaluation of novel boronic-chalcone derivatives as antitumor agents” (J Med Chem, 2003).

tested on: MCF-10A; experiment: Inhibitory activity against MCF-10A human breast cell line; type: functional, cell-based

Compound	IC50
O=C(/C=C/c1ccc(I)cc1)c1ccc(O)cc1	15 µM
O=C(O)COc1ccc(C(=O)/C=C/c2ccc(I)cc2)cc1	44 µM
O=C(/C=C/c1ccc(Cl)c(Cl)c1)c1ccc(B(O)O)cc1	18 µM
O=C(/C=C/c1ccc(B(O)O)cc1)c1ccc(Cl)c(Cl)c1	18 µM
O=C(/C=C/c1ccc(F)c(Br)c1)c1ccc(B(O)O)cc1	17 µM
O=C(/C=C/c1ccccc1)c1ccc[nH]1	63 µM
O=C(/C=C/c1ccc(B(O)O)cc1)c1ccc[nH]1	38 µM
O=C(/C=C/c1ccc(I)cc1)c1ccc(B(O)O)cc1	75 µM
O=C(O)COc1ccc(C(=O)/C=C/c2ccc(Cl)c(Cl)c2)cc1	13 µM
O=C(/C=C/c1ccc(F)c(Cl)c1)c1ccc(B(O)O)cc1	25 µM
O=C(/C=C/c1ccc(I)cc1)c1ccc(OCB(O)O)cc1	38 µM
O=C(/C=C/c1ccc(F)c(F)c1)c1ccc(B(O)O)cc1	18 µM
O=C(O)COc1ccc(/C=C/C(=O)c2ccc(Cl)c(Cl)c2)cc1	12 µM

tested on: MCF-12A; experiment: Inhibitory activity against MCF-12A human breast cell line; type: functional, cell-based

Compound	IC50
O=C(/C=C/c1ccc(I)cc1)c1ccc(O)cc1	30 µM
O=C(O)COc1ccc(C(=O)/C=C/c2ccc(I)cc2)cc1	38 µM
O=C(/C=C/c1ccccc1)c1ccc[nH]1	38 µM
O=C(/C=C/c1ccc(B(O)O)cc1)c1ccc[nH]1	60 µM
O=C(O)COc1ccc(C(=O)/C=C/c2ccc(Cl)c(Cl)c2)cc1	15 µM
O=C(/C=C/c1ccc(I)cc1)c1ccc(OCB(O)O)cc1	100 µM
O=C(O)COc1ccc(/C=C/C(=O)c2ccc(Cl)c(Cl)c2)cc1	28 µM

Results, then the compound that gave them:

IC50	Compound
11 µM	O=C(/C=C/c1ccc(Cl)c(Cl)c1)c1ccc(B(O)O)cc1
15 µM	O=C(/C=C/c1ccc(B(O)O)cc1)c1ccc(Cl)c(Cl)c1
38 µM	O=C(/C=C/c1ccc(F)c(Br)c1)c1ccc(B(O)O)cc1
63 µM	O=C(/C=C/c1ccc(I)cc1)c1ccc(B(O)O)cc1
22 µM	O=C(/C=C/c1ccc(F)c(Cl)c1)c1ccc(B(O)O)cc1
39 µM	O=C(/C=C/c1ccc(F)c(F)c1)c1ccc(B(O)O)cc1

tested on: MDA-MB-435; experiment: Inhibitory activity against MDA-MB-435 human breast cell line; type: functional, cell-based
Method in brief: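 Cells kept in IMEM with 5% FBS and 2 mM glutamine at 37 °C, 5% CO2. After 24 h attachment, cells were exposed in quadruplicate wells to 0.5-100 µM compound (10 mM DMSO stocks) for 96 h. Read-out was MTT (1 mg/mL, 4 h), with formazan dissolved in DMSO:ethanol and absorbance at 540 nm. IC50 came from log plots of percent of control vs concentration; assayed twice.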

Compound	IC50
O=C(/C=C/c1ccc(I)cc1)c1ccc(O)cc1	4.5 µM
O=C(O)COc1ccc(C(=O)/C=C/c2ccc(I)cc2)cc1	18 µM
O=C(/C=C/c1ccccc1)c1ccc[nH]1	15 µM
O=C(/C=C/c1ccc(B(O)O)cc1)c1ccc[nH]1	15 µM
O=C(O)COc1ccc(C(=O)/C=C/c2ccc(Cl)c(Cl)c2)cc1	9 µM
O=C(/C=C/c1ccc(I)cc1)c1ccc(OCB(O)O)cc1	18 µM
O=C(O)COc1ccc(/C=C/C(=O)c2ccc(Cl)c(Cl)c2)cc1	13 µM

More lines, now with the values ahead:

IC50	Compound
3.5 µM	O=C(/C=C/c1ccc(Cl)c(Cl)c1)c1ccc(B(O)O)cc1
4 µM	O=C(/C=C/c1ccc(B(O)O)cc1)c1ccc(Cl)c(Cl)c1
8.8 µM	O=C(/C=C/c1ccc(F)c(Br)c1)c1ccc(B(O)O)cc1
10 µM	O=C(/C=C/c1ccc(I)cc1)c1ccc(B(O)O)cc1
16 µM	O=C(/C=C/c1ccc(F)c(Cl)c1)c1ccc(B(O)O)cc1
8.8 µM	O=C(/C=C/c1ccc(F)c(F)c1)c1ccc(B(O)O)cc1

tested on: MCF7; experiment: Inhibitory activity against Wt-MCF7 human breast cell line; type: functional, cell-based
Method in brief: (§1)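 Cells kept in DMEM with 5% FBS, 2 mM glutamine and penicillin/streptomycin at 37 °C, 5% CO2. Cells plated and attached for 24 h, then exposed to 0.5-100 µM compound (10 mM DMSO stocks) for 96 h in quadruplicate wells. MTT (1 mg/mL, serum-free medium) was added for 4 h, formazan dissolved in DMSO:ethanol 1:1, and A540 read. IC50 taken from log plots of percent of control; two runs.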

Compound	IC50
O=C(/C=C/c1ccc(I)cc1)c1ccc(O)cc1	7 µM
O=C(O)COc1ccc(C(=O)/C=C/c2ccc(I)cc2)cc1	9 µM
O=C(/C=C/c1ccccc1)c1ccc[nH]1	9 µM
O=C(/C=C/c1ccc(B(O)O)cc1)c1ccc[nH]1	19 µM
O=C(O)COc1ccc(C(=O)/C=C/c2ccc(Cl)c(Cl)c2)cc1	13 µM
O=C(/C=C/c1ccc(I)cc1)c1ccc(OCB(O)O)cc1	9.5 µM
O=C(O)COc1ccc(/C=C/C(=O)c2ccc(Cl)c(Cl)c2)cc1	15 µM

Other lines, results leading:

IC50	Compound
5 µM	O=C(/C=C/c1ccc(Cl)c(Cl)c1)c1ccc(B(O)O)cc1
5.5 µM	O=C(/C=C/c1ccc(B(O)O)cc1)c1ccc(Cl)c(Cl)c1
8.5 µM	O=C(/C=C/c1ccc(F)c(Br)c1)c1ccc(B(O)O)cc1
7 µM	O=C(/C=C/c1ccc(I)cc1)c1ccc(B(O)O)cc1
6 µM	O=C(/C=C/c1ccc(F)c(Cl)c1)c1ccc(B(O)O)cc1
7.8 µM	O=C(/C=C/c1ccc(F)c(F)c1)c1ccc(B(O)O)cc1

tested on: MDA-MB-231; experiment: Inhibitory activity against MDA-MB-231 human breast cell line; type: functional, cell-based; method in brief: as §1

Compound	IC50
O=C(/C=C/c1ccc(I)cc1)c1ccc(O)cc1	8 µM
O=C(O)COc1ccc(C(=O)/C=C/c2ccc(I)cc2)cc1	44 µM
O=C(/C=C/c1ccccc1)c1ccc[nH]1	15 µM
O=C(/C=C/c1ccc(B(O)O)cc1)c1ccc[nH]1	23 µM
O=C(O)COc1ccc(C(=O)/C=C/c2ccc(Cl)c(Cl)c2)cc1	9 µM
O=C(/C=C/c1ccc(I)cc1)c1ccc(OCB(O)O)cc1	11 µM
O=C(O)COc1ccc(/C=C/C(=O)c2ccc(Cl)c(Cl)c2)cc1	18 µM

Continued, values first:

IC50	Compound
9.5 µM	O=C(/C=C/c1ccc(Cl)c(Cl)c1)c1ccc(B(O)O)cc1
8 µM	O=C(/C=C/c1ccc(B(O)O)cc1)c1ccc(Cl)c(Cl)c1
9.5 µM	O=C(/C=C/c1ccc(F)c(Br)c1)c1ccc(B(O)O)cc1
8.8 µM	O=C(/C=C/c1ccc(I)cc1)c1ccc(B(O)O)cc1
8.5 µM	O=C(/C=C/c1ccc(F)c(Cl)c1)c1ccc(B(O)O)cc1
8.8 µM	O=C(/C=C/c1ccc(F)c(F)c1)c1ccc(B(O)O)cc1
